Laboratory results as given in ChEMBL document CHEMBL4725241, “Discovery of BMS-986235/LAR-1219: A Potent Formyl Peptide Receptor 2 (FPR2) Selective Agonist for the Prevention of Heart Failure” (J Med Chem, 2020).
Activity calls are given as the source filed them. The rule behind the calls is not given here.

How the values were obtained:
[1] = Cmax in cynomolgus monkey at 3 mg/kg, po by LC-MS/MS analysis; format: ADME, organism-based, Macaca fascicularis; design: route oral, dose 3 mg/kg; details: in vivo
Summary of the method: (§1)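 Male animals dosed orally with a suspension in 0.5% MC. Blood was taken into EDTA 2K capillaries and plasma was stored frozen. Plasma was mixed with methanol/acetonitrile (1:1) plus internal standard, centrifuged, and drug was measured by LC-MS/MS. AUC0-inf was obtained by the trapezoidal rule, extrapolated with kel from the terminal phase. t1/2 = ln2/kel.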

[2] = target: T1, Formyl peptide receptor 2 (Mus musculus, UniProt O88536); experiment: Agonist activity at mouse FPR2 expressed in CHO cells assessed as reduction cAMP accumulation incubated for 1 hr by TR-FRET assay; format: cell-based
T1 sequence (O88536 whole entry): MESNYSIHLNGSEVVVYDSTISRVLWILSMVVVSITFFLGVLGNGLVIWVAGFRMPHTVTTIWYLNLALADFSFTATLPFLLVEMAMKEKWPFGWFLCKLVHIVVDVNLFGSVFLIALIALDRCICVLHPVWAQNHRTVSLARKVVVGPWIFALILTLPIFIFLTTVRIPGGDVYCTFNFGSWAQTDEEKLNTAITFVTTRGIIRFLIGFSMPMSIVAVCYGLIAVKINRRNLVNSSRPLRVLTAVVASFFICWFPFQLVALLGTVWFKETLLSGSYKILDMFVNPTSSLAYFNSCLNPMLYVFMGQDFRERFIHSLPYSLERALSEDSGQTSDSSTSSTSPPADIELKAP

[3] = Oral bioavailability in BALB/cCrSlc mouse at 1 mg/kg by LC-MS/MS analysis; format: ADME, organism-based; details: in vivo
Summary of the method: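 Oral bioavailability = (AUC0-inf,po/dose po)/(AUC0-inf,iv/dose iv) × 100. Oral dosing used a 0.5% MC suspension. IV dosing used a DMSO/PEG400/saline (5/47.5/47.5) solution, with CD1(ICR) mice for the iv arm. Plasma drug levels were measured by LC-MS/MS after methanol/acetonitrile extraction with internal standard.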

[4] = Half life in Crl:CD(SD) rat at 1 mg/kg, po by LC-MS/MS analysis; format: ADME, organism-based; details: in vivo; summary of the method: as §1
[5] = AUC (0 to infinity) in cynomolgus monkey at 3 mg/kg, po by LC-MS/MS analysis; format: ADME, organism-based, Macaca fascicularis; design: time infinity, route oral, dose 3 mg/kg; details: in vivo; summary of the method: as §1
[6] = Clearance in human liver microsome at 0.1 umol/l and measured for 60 mins by LC-MS/MS analysis; format: ADME; details: microsomes, 1 h, 0.1 µM, dose 0.1 µmol/L
Summary of the method: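 Liver microsomes (1 mg protein/mL final) with an NADPH regenerating system were preincubated 5 min at 37°C, then given 0.1 µmol/L compound. Samples were taken at 0-60 min, quenched in methanol/acetonitrile with internal standard, and analysed by LC-MS/MS. Runs were in triplicate. kel came from 5-30 min points. CLint = kel/protein concentration (mL/min/mg protein).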

Cytochrome P450 3A4 = Cytochrome P450 3A4 (Homo sapiens, UniProt P08684); experiment: Inhibition of recombinant human CYP3A4; format: ADME
[7] = Volume of distribution at steady state in Beagle dog at 1 mg/kg, iv by LC-MS/MS analysis; format: ADME, organism-based, Canis lupus familiaris; details: in vivo, read-out: Vdss
Summary of the method: (§2)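 Male animals received intravenous solution in DMSO/PEG400/saline (5/47.5/47.5). EDTA plasma was extracted with methanol/acetonitrile (1:1) plus internal standard and quantified by LC-MS/MS. AUC0-inf was calculated by the trapezoidal rule with terminal-phase kel extrapolation.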

Mus musculus = experiment: Cardioprotective activity in C57BL/6 mouse model of LAD coronary artery ligation-induced myocardial infarction assessed as reduction in LV chamber area at 0.3 mg/kg, po and measured after 28 days; format: functional, organism-based; details: time 28.0 day
Summary of the method: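 Male C57BL/6 mice (10-12 weeks) underwent permanent LAD ligation under ketamine/xylazine, with shams having an untightened suture. Compound (0.3 mg/kg/d) or vehicle was given by oral gavage once daily (5 mL/kg) from post-MI day 4 for 24 days. Endpoints were taken at 28 days post-MI; scar length was quantified from LV cross sections.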

[8] = AUC (0 to infinity) in BALB/cCrSlc mouse at 1 mg/kg, po by LC-MS/MS analysis; format: ADME, organism-based; design: time infinity, route oral, dose 1 mg/kg; details: in vivo; summary of the method: as §1
[9] = Total clearance in Beagle dog at 1 mg/kg, iv by LC-MS/MS analysis; format: ADME, organism-based, Canis lupus familiaris; details: in vivo; summary of the method: as §2

Cytochrome P450 3A4, sequence (P08684 whole entry): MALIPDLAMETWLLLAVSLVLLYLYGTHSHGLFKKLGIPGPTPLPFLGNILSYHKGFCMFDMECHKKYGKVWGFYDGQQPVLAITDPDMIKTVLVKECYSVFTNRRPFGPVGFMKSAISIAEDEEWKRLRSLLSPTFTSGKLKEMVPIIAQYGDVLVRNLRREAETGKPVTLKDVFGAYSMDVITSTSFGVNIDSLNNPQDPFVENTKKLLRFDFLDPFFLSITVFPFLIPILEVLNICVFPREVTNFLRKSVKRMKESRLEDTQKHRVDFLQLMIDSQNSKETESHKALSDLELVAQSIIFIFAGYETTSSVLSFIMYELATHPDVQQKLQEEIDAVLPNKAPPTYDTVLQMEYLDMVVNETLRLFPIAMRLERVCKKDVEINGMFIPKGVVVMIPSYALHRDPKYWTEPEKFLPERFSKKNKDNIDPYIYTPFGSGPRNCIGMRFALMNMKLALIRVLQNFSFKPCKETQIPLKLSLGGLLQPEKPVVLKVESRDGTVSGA

**Q.** Which Cmax [1] does the source give for COc1cc(F)c([C@@H]2CNC(=O)[C@H]2NC(=O)Nc2ccccc2)c(F)c1 [BMS-986235] here?
**A.** Its Cmax is 800 nM.

**Q.** What about the EC50 [2] of the same compound?
**A.** The EC50 was 0.5 nM.

**Q.** What about the bioavailability [3] of the same compound?
**A.** The bioavailability was 24%.

**Q.** And the half-life [4]?
**A.** Its half-life is 3.8 h.

**Q.** And the AUC(0-inf) [5]?
**A.** Its AUC(0-inf) is 5.8 µM·h.

**Q.** And the CLH [6]?
**A.** The CLH was 3.3 µL/min/mg.

**Q.** What about the IC50 (Cytochrome P450 3A4) of the same compound?
**A.** The IC50 was > 20000 nM.

**Q.** What about the Vd [7] of the same compound?
**A.** The Vd was 0.98 L/kg.

**Q.** And the Activity (Mus musculus)?
**A.** The Activity was “Active”.

**Q.** And the AUC(0-inf) [8]?
**A.** Its AUC(0-inf) is 0.12 µM·h.

**Q.** What about the clearance [9] of the same compound?
**A.** Its clearance is 6.6 mL/min/kg.
